The source of these data is ChEMBL document CHEMBL4024801, “Synthesis and Structure-Activity Relationship (SAR) Studies of Novel Pyrazolopyridine Derivatives as Inhibitors of Enterovirus Replication” (J Med Chem, 2018).

One data set relates to Enterovirus A71. The experiment in a line: Antiviral activity against Enterovirus A71 infected in monkey LLC-MK2 cells assessed as protection against virus-induced cytopathic effect after 3 to 4 days by crystal violet staining-based spectrophotometric method. The class given is functional, cell-based. The settings on record: Enterovirus A. In outline: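 EV-A71 was tested in LLC-MK2 cells grown in DMEM with 10% FBS, penicillin, streptomycin and glutamine, at a low MOI preset to give full CPE in 3–4 days. Compound was dissolved in DMSO and diluted 2-fold, in triplicate. Cells were fixed with formaldehyde when control CPE was maximal, then stained with crystal violet and read at OD590. EC50 came from a 7-point four-parameter or sigmoidal fit.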

A further data set deals with Poliovirus 1. The data set can be described thus: Antiviral activity against Poliovirus 1 infected in human HeLa-RW cells assessed as protection against virus-induced cytopathic effect after 3 to 4 days by crystal violet staining-based spectrophotometric method. The class given is functional, cell-based. To be noted: Enterovirus C. In outline: (§1)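 HeLa-RW cells grown in DMEM with penicillin, streptomycin, glutamine and 10% FBS. They were infected at a low MOI pre-set to give full CPE in 3-4 days. Compound in DMSO was added as serial 2-fold dilutions (7 points), each in triplicate. When control CPE was maximal, cells were fixed with 4% formaldehyde, stained with 0.25% crystal violet and read at OD590. EC50 came from a four-parameter or sigmoidal fit.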
For orientation: Damage to the host cells serves as the signal in cytopathic effect assays.

A short description of data set [1]: Selectivity index, ratio of CC50 for human HeLa-RW cells to EC50 for Poliovirus 3. The data set is classed as toxicity. To be noted: read-out: Ratio CC50/EC50. In outline: (§2)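 HeLa-RW cells grown in DMEM with penicillin, streptomycin, glutamine and 10% FBS were infected at a low MOI chosen to give full CPE in 3-4 days. Serial 2-fold compound dilutions from DMSO stocks were tested in triplicate. When control CPE was maximal, cells were formaldehyde-fixed, crystal violet-stained and read at OD590. EC50 came from a 7-point curve. CC50 used uninfected cells over the same period.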

A short description of data set [2]: Cytotoxicity against human HeLa-RW cells after 3 to 4 days by crystal violet staining-based spectrophotometric method. The data set is classed as cell-based. The gist of the method:
(§3)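 Uninfected cells (HeLa-RW or LLC-MK2, in DMEM with penicillin, streptomycin, glutamine and 10% FBS) were exposed to serial 2-fold compound dilutions for the same period as the CPE assay. They were then fixed with formaldehyde, stained with crystal violet and read by OD590 spectrophotometry to derive CC50. Values are means ± s.d. of 3 experiments, or the average of triplicates in one.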

The next data set has as its system Poliovirus 3. The data set can be described thus: Antiviral activity against Poliovirus 3 infected in human HeLa-RW cells assessed as protection against virus-induced cytopathic effect after 3 to 4 days by crystal violet staining-based spectrophotometric method. The class given is functional, cell-based. The settings on record: Enterovirus C. In outline: as §1

Another data set concerns LLC-MK2. The data set can be described thus: Cytotoxicity against monkey LLC-MK2 cells after 3 to 4 days by crystal violet staining-based spectrophotometric method. The data set is classed as cell-based, Macaca mulatta. The settings on record: rhesus monkey. The gist of the method:
as §3

The nature of data set [3]: Selectivity index, ratio of CC50 for human HeLa-RW cells to EC50 for Poliovirus 1. The class given is toxicity. To be noted: read-out: Ratio CC50/EC50. In outline: as §2
Data set [4] can be described thus: Selectivity index, ratio of CC50 for monkey LLC-MK2 cells to EC50 for Enterovirus A71. The data set is classed as toxicity. The settings on record: read-out: Ratio CC50/EC50. The gist of the method:
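LLC-MK2 cells in DMEM with 10% FBS were used for both arms. For EC50, cells were infected with EV-A71 at a low MOI giving full CPE in 3–4 days and exposed to 2-fold compound dilutions, in triplicate. For CC50, uninfected cells got 2-fold dilutions for the same period. Both arms were formaldehyde-fixed, crystal violet-stained and read at OD590.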

For a further data set, the system named is Coxsackievirus B3. The experiment in a line: Antiviral activity against Coxsackievirus B3 infected in human HeLa-RW cells assessed as protection against virus-induced cytopathic effect after 3 to 4 days by crystal violet staining-based spectrophotometric method. The class given is functional, cell-based. To be noted: Enterovirus B. In outline: as §1
A short description of data set [5]: Selectivity index, ratio of CC50 for human HeLa-RW cells to EC50 for Coxsackievirus B3. The settings on record: read-out: Ratio CC50/EC50. The class given is toxicity. In outline:
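HeLa-RW cells in DMEM with 10% FBS were used for both arms. For EC50, cells were infected with CVB3-H3 at a low MOI giving full CPE in 3–4 days and exposed to 2-fold compound dilutions, in triplicate, with a 7-point fit. For CC50, uninfected cells got 2-fold dilutions for the same period. Both arms were fixed, crystal violet-stained and read at OD590.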

The EC50 is the concentration at which the effect is half-maximal. For orientation: CC50 means the concentration that lowers cell viability or growth by half.

As to `CC(C)n1ncc2c(C(=O)Nc3cc(S(N)(=O)=O)ccc3F)cc(-c3cccs3)nc21`, the EC50 came out at 0.5 µM with Enterovirus A71, 6.3 µM in the data set with Poliovirus 1, 6.3 µM in the data set on Poliovirus 3 and 0.7 µM with Coxsackievirus B3. Further, the selectivity ratio in data set [1] was 2.9; in [3], 2.9; in [4] it was 50; in data set [5], 25.7. Moreover, the results for the cytotoxic concentration (CC50) (in data set [2] (hela-rw); in the data set on LLC-MK2) were 18 µM and 25 µM, respectively.
`CC(C)n1ncc2c(C(=O)Nc3cccnc3)cc(-c3cccs3)nc21`: the EC50 in the data set with Enterovirus A71 was 0.5 µM; in the data set on Poliovirus 1, 10 µM; in the data set with Poliovirus 3, 10 µM; in the data set on Coxsackievirus B3 it was 0.4 µM. The selectivity ratio in data set [1] was 2.5; in data set [3], 2.5; in data set [4], > 400; in data set [5] it was 62.5. The 50% cytotoxic concentration (CC50) was 25 µM in data set [2] (hela-rw) and > 200 µM in the data set with LLC-MK2.
As for `CC(C)n1ncc2c(C(=O)N3CCc4cc(F)ccc43)cc(-c3cccs3)nc21`, the concentration for a half-maximal effect (EC50) worked out at 1.3 µM with Enterovirus A71, 10 µM in the data set on Poliovirus 1, 10 µM with Poliovirus 3 and 1.9 µM in the data set with Coxsackievirus B3. Also, the selectivity ratio was 1.9 in [1], 1.9 in data set [3], > 153 in data set [4] and 9.9 in data set [5]. The half-maximal cytotoxic concentration (CC50) in [2] (hela-rw) was 18.8 µM; in the data set on LLC-MK2 it was > 200 µM.
On to `CC(C)n1ncc2c(C(=O)Nc3cccc(S(N)(=O)=O)c3)cc(-c3cccs3)nc21`, for which the half-maximal effective concentration (EC50) was determined as 1.3 µM in the data set on Enterovirus A71, 5 µM with Poliovirus 1, 5 µM in the data set on Poliovirus 3 and 1.3 µM in the data set on Coxsackievirus B3. Further, the selectivity ratio in [1] stood at 10; in data set [3], 10; in data set [4], 19.2; in data set [5], 167. Also, the CC50 is 50 to 200 µM in data set [2] (HeLa-RW cells) and 25 µM in the data set on LLC-MK2.
As for `CC(C)n1ncc2c(C(=O)Nc3cncnc3)cc(-c3cccs3)nc21`, the EC50 was 0.4 µM in the data set with Enterovirus A71, 10 µM in the data set with Poliovirus 1, 10 µM in the data set with Poliovirus 3 and 0.7 µM in the data set with Coxsackievirus B3. Further, the selectivity ratio in data set [1] stood at 1.8; in data set [3], 1.8; in [4] it was 50; in data set [5] it was 25.7. The values for the CC50 (in [2] (hela-rw); in the data set with LLC-MK2) were 18 µM and 20 µM, respectively.
Turning to `CC(C)n1ncc2c(C(=O)Nc3c(F)cc(F)cc3F)cc(-c3cccs3)nc21`, the EC50 is 3 µM in the data set with Enterovirus A71, > 25 µM in the data set with Poliovirus 1, > 25 µM with Poliovirus 3 and 1.8 µM in the data set with Coxsackievirus B3. The CC50 (in data set [2] (hela-rw); in the data set on LLC-MK2) was > 200 µM throughout. Moreover, the selectivity ratio in data set [4] was > 66.7; in data set [5] it was > 111.
As to `CC(C)n1ncc2c(C(=O)Nc3cccc(C(N)=O)c3)cc(-c3cccs3)nc21`, the concentration giving a half-maximal response (EC50) in the data set with Enterovirus A71 was 0.8 µM; with Poliovirus 1, 6.3 µM; in the data set on Poliovirus 3, 6.3 µM; in the data set on Coxsackievirus B3, 0.7 µM. Also, the selectivity ratio in [1] came out at 2.9; in [3], 2.9; in data set [4], 31.3; in data set [5], 25.7. The figures for the cytotoxic concentration (CC50) (in data set [2] (hela-rw); in the data set on LLC-MK2) were 18 µM and 25 µM, respectively.
On to `CC(C)n1ncc2c(C(=O)Nc3ccccc3F)cc(-c3cccs3)nc21`, for which the EC50 in the data set on Enterovirus A71 is 2.3 µM; in the data set on Poliovirus 1, 7 µM; with Poliovirus 3, 7 µM; with Coxsackievirus B3 it was 1.4 µM. The selectivity ratio was determined as 1.8 in [1], 1.8 in data set [3], 21.7 in data set [4] and 8.9 in data set [5]. The CC50 in data set [2] (hela-rw) came to 12.5 µM; with LLC-MK2, 50 µM.
Take `CC(C)n1ncc2c(C(=O)Nc3ccc(F)cn3)cc(-c3cccs3)nc21`: the EC50 in the data set on Enterovirus A71 is 1.2 µM; in the data set on Poliovirus 1 it was > 10 µM; with Poliovirus 3, > 10 µM; in the data set with Coxsackievirus B3, 0.7 µM. Besides, the CC50 in data set [2] (hela-rw) is 37.5 µM; in the data set on LLC-MK2 it was > 200 µM. The selectivity ratio in data set [4] was > 167; in data set [5] it was 53.6.
Consider `CC(C)n1ncc2c(C(=O)Nc3ccccn3)cc(-c3cccs3)nc21`, for which the half-maximal effective concentration (EC50) in the data set with Enterovirus A71 was 0.5 µM; with Poliovirus 1, > 10 µM; in the data set with Poliovirus 3, > 10 µM; in the data set with Coxsackievirus B3, 0.8 µM. Moreover, the cytotoxic concentration (CC50) (in [2] (hela-rw); with LLC-MK2) was > 200 µM throughout. Moreover, the selectivity ratio in data set [4] is > 400; in data set [5], > 250.
With `CC(C)n1ncc2c(C(=O)Nc3cccc(F)c3)cc(-c3cccs3)nc21`, the EC50 in the data set on Enterovirus A71 was 2.4 µM; in the data set on Poliovirus 1, > 25 µM; in the data set on Poliovirus 3 it was > 25 µM; in the data set on Coxsackievirus B3, 0.8 µM. The CC50 (in data set [2] (hela-rw); in the data set on LLC-MK2) was > 200 µM each time. Moreover, the selectivity ratio in [4] is > 83.3; in [5], > 250.
For the compound `CC(C)n1ncc2c(C(=O)Nc3cc(C(N)=O)ccc3F)cc(-c3cccs3)nc21`, the half-maximal effective concentration (EC50) was 0.5 µM in the data set with Enterovirus A71, 5 µM in the data set with Poliovirus 1, 5 µM with Poliovirus 3 and 0.8 µM in the data set with Coxsackievirus B3. Also, the selectivity ratio in [1] was found to be 3.8; in [3], 3.8; in data set [4] it was 50; in data set [5], 23.5. Also, the CC50 in [2] (hela-rw) was determined as 18.8 µM; with LLC-MK2 it was 25 µM.
In the case of `CC(C)n1ccc2c(C(=O)Nc3ccccn3)cc(-c3cccs3)nc21`, the EC50 with Enterovirus A71 was 1.2 µM; with Poliovirus 1 it was > 10 µM; in the data set on Poliovirus 3 it was > 10 µM; with Coxsackievirus B3, 2.2 µM. Besides, the CC50 in data set [2] (hela-rw) was 18.8 µM; in the data set with LLC-MK2 it was > 200 µM. For the same compound, the selectivity ratio in data set [4] was > 167; in data set [5] it was 8.5.
For `CC(C)n1ncc2c(C(=O)Nc3ccc(F)cc3)cc(-c3ccsc3)nc21`, the EC50 was 1.4 µM in the data set on Enterovirus A71, > 25 µM in the data set with Poliovirus 1, > 25 µM in the data set on Poliovirus 3 and 1.3 µM with Coxsackievirus B3. Further, the CC50 in data set [2] (hela-rw) is 25 µM; in the data set on LLC-MK2, > 200 µM. Further, the selectivity ratio in [4] was > 143; in data set [5], 19.2.
`CC(C)n1ncc2c(C(=O)Nc3ccncc3)cc(-c3cccs3)nc21`: the EC50 was 0.4 µM in the data set on Enterovirus A71, > 10 µM in the data set on Poliovirus 1, > 10 µM in the data set with Poliovirus 3 and 0.6 µM in the data set with Coxsackievirus B3. For the same compound, the CC50 in [2] (hela-rw) was found to be 6 µM; in the data set with LLC-MK2 it was 6.3 µM. For the same compound, the selectivity ratio in [4] came to 15.8; in data set [5], 10.
As to `CC(C)n1ncc2c(C(=O)Nc3cc(F)ccc3F)cc(-c3cccs3)nc21`, the EC50 was 3.5 µM with Enterovirus A71, > 25 µM in the data set with Poliovirus 1, > 25 µM in the data set with Poliovirus 3 and 2.7 µM in the data set on Coxsackievirus B3. The CC50 is > 200 µM in data set [2] (hela-rw) and 100 µM in the data set with LLC-MK2. The results for the selectivity ratio in [4] and in data set [5] were 28.6 and > 74.1, respectively.
In the case of `CC(C)n1ncc2c(C(=O)Nc3ccc(F)cc3)cc(-c3cccs3)nc21`, the concentration giving a half-maximal response (EC50) in the data set with Enterovirus A71 was 0.9 µM; in the data set with Poliovirus 1, > 25 µM; with Poliovirus 3 it was > 25 µM; in the data set with Coxsackievirus B3, 0.7 µM. The CC50 (in data set [2] (hela-rw); with LLC-MK2) was > 200 µM throughout. For the same compound, the selectivity ratio was > 222 in [4] and > 286 in data set [5].
